Source: ChEMBL document CHEMBL3593191, “Ethyl 2-((4-Chlorophenyl)amino)thiazole-4-carboxylate and Derivatives Are Potent Inducers of Oct3/4” (2015)
Blank lines part the entries; values can stand above or below the compound they belong to. Activity calls are given as the source filed them. The calls are words filed in the database; no cut-off is given here.

What was measured:
[1] = molecular target: POU domain, class 5, transcription factor 1 (Homo sapiens) (UniProt Q01860); experiment: Activation of Oct3/4 (unknown origin) expressed in HEK293 cells after 72 hrs by luciferase reporter gene assay relative to control; assay type: cell-based
POU domain, class 5, transcription factor 1 (Homo sapiens), sequence (Q01860 whole entry, the tested form may be a part): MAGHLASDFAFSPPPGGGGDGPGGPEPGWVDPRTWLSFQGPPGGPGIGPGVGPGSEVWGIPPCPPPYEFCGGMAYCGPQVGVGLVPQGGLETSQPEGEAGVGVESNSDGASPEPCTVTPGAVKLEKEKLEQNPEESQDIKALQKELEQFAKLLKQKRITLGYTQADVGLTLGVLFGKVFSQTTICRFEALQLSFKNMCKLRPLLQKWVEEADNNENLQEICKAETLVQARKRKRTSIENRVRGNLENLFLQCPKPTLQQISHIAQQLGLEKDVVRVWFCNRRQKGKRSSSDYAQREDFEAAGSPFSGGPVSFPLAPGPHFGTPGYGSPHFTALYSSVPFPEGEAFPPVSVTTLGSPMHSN
Outline: (§1)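 HEK293 cells stably carrying luciferase under a human Oct3/4 promoter (HEK-Oct3/4), or NCCIT cells lentivirally transduced with an Oct3/4 transcriptional response element reporter (NCCIT-Oct3/4, kept under 400 ng/mL puromycin). Cells seeded at 100,000/well for 24 h, then treated with compound. Lysed for 10 min at 37°C, luciferin/ATP mix added, read after 3 min. Signal given as percent of control cells; at least five independent experiments.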

[2] = molecular target: POU domain, class 5, transcription factor 1 (Homo sapiens) (UniProt Q01860); experiment: Activation of Oct3/4 (unknown origin) expressed in human HEK293 cells after 48 hrs by luciferase reporter gene assay relative to control; assay type: cell-based; outline: as §1
[3] = molecular target: POU domain, class 5, transcription factor 1 (Homo sapiens) (UniProt Q01860); experiment: Activation of Oct3/4 (unknown origin) expressed in HEK293 cells at 40 uM after 72 hrs by luciferase reporter gene assay relative to control; assay type: cell-based; outline: as §1
[4] = molecular target: POU domain, class 5, transcription factor 1 (Homo sapiens) (UniProt Q01860); experiment: Activation of Oct3/4 (unknown origin) expressed in HEK293 cells assessed as accumulation of Nanog after 72 hrs by immunoblotting; assay type: cell-based
Outline: (§2)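 Immunoblot. Compound-treated cells lysed in urea lysis buffer (6 M urea, 0.5% Triton X-100, protease/phosphatase inhibitors). 40 µg total protein run on 10% SDS-PAGE. Probed with Oct3/4, Nanog or Lin28 antibodies, with vinculin or β-actin as loading control. Primary antibody 1:1000 overnight at 4°C, secondary 1:10,000 for 1 h at RT; ECL detection.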

[5] = molecular target: POU domain, class 5, transcription factor 1 (Homo sapiens) (UniProt Q01860); experiment: Activation of Oct3/4 in human fibroblasts assessed as co-expression of Oct3/4 and Sox2 after 5 days by immunocytochemistry analysis
Outline: (§3)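 Primary human fibroblasts seeded at 10,000 cells/well on Geltrex. After 24 h, treated for 5 days in DMEM/F12 with 20% knockout serum replacement, 10 ng/mL bFGF and 1 mM β-mercaptoethanol. Fixed in 4% PFA, blocked with 5% goat serum/0.3% Triton. Stained overnight at 4°C for Oct3/4 (1:400), Nanog (1:1000), Sox2 (1:100) or Klf4 (1:100), then Alexa 594/488 secondary for 1 h.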

Fibroblast [6] = experiment: Induction of endogenous cellular parameters in human fibroblasts assessed as increase in ALP-FITC signal using propidium iodide staining after 5 days; assay type: functional, cell-based
HEK293 [7] = experiment: Increase of Oct3/4 gene expression in human HEK293 cells after 72 hrs by RT-PCR analysis; assay type: functional, cell-based
Outline: (§4)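 qRT-PCR of pluripotency-related genes in compound-treated HEK293 cells or primary human skin fibroblasts, against an endogenous control gene. Values normalized to DMSO-treated cells as mean ± SD of quadruplicates, representative of two independent experiments.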

[8] = molecular target: POU domain, class 5, transcription factor 1 (Homo sapiens) (UniProt Q01860); experiment: Activation of Oct3/4 (unknown origin) expressed in HEK293 cells assessed as increase of Lin28 gene expression after 72 hrs by RT-PCR analysis; assay type: cell-based; outline: as §4
[9] = molecular target: POU domain, class 5, transcription factor 1 (Homo sapiens) (UniProt Q01860); experiment: Activation of Oct3/4 (unknown origin) expressed in human HeLa cells after 72 hrs by luciferase reporter gene assay relative to control; assay type: cell-based
[10] = molecular target: POU domain, class 5, transcription factor 1 (Homo sapiens) (UniProt Q01860); experiment: Activation of Oct3/4 (unknown origin) expressed in human NCCIT cells at 5 uM after 72 hrs by luciferase reporter gene assay relative to control; assay type: cell-based
[11] = molecular target: POU domain, class 5, transcription factor 1 (Homo sapiens) (UniProt Q01860); experiment: Activation of Oct3/4 in human fibroblasts assessed as increase of Lin28 gene expression after 48 hrs by RT-PCR analysis relative to control; outline: as §4
Fibroblast [12] = experiment: Increase of Oct3/4 gene expression in human fibroblasts after 48 hrs by RT-PCR analysis relative to control; assay type: functional; outline: as §4
[13] = molecular target: POU domain, class 5, transcription factor 1 (Homo sapiens) (UniProt Q01860); experiment: Activation of Oct3/4 in human fibroblasts assessed as increase of Rex1 gene expression after 48 hrs by RT-PCR analysis relative to control; outline: as §4
[14] = molecular target: POU domain, class 5, transcription factor 1 (Homo sapiens) (UniProt Q01860); experiment: Activation of Oct3/4 (unknown origin) expressed in human NCCIT cells assessed as accumulation of Nanog after 72 hrs by immunoblotting; assay type: cell-based; outline: as §2
HEK293 [15] = experiment: Increase of Oct3/4 expression in human HEK293 cells after 72 hrs by immunoblotting; assay type: functional, cell-based; outline: as §2
[16] = molecular target: POU domain, class 5, transcription factor 1 (Homo sapiens) (UniProt Q01860); experiment: Activation of Oct3/4 (unknown origin) expressed in human HeLa cells assessed as accumulation of Nanog after 72 hrs by immunoblotting; assay type: cell-based; outline: as §2
[17] = molecular target: POU domain, class 5, transcription factor 1 (Homo sapiens) (UniProt Q01860); experiment: Activation of Oct3/4 (unknown origin) expressed in HEK293 cells assessed as […] of Rex1 gene expression after 72 hrs by RT-PCR analysis; assay type: cell-based; outline: as §4
[18] = molecular target: POU domain, class 5, transcription factor 1 (Homo sapiens) (UniProt Q01860); experiment: Activation of Oct3/4 in human fibroblasts assessed as increase of Lin28 protein expression after 72 hrs by immunoblotting relative to control; outline: as §2
[19] = molecular target: POU domain, class 5, transcription factor 1 (Homo sapiens) (UniProt Q01860); experiment: Activation of Oct3/4 (unknown origin) transcriptional activity expressed in human NCCIT cells after 72 hrs by luciferase reporter gene assay relative to control; assay type: cell-based; outline: as §1
[20] = molecular target: POU domain, class 5, transcription factor 1 (Homo sapiens) (UniProt Q01860); experiment: Activation of Oct3/4 (unknown origin) expressed in HEK293 cells assessed as increase of Nanog gene expression after 72 hrs by RT-PCR analysis; assay type: cell-based; outline: as §4
[21] = molecular target: POU domain, class 5, transcription factor 1 (Homo sapiens) (UniProt Q01860); experiment: Activation of Oct3/4 in human fibroblasts assessed as repression of N-cadherin gene expression after 48 hrs by RT-PCR analysis relative to control; outline: as §4
[22] = molecular target: POU domain, class 5, transcription factor 1 (Homo sapiens) (UniProt Q01860); experiment: Activation of Oct3/4 (unknown origin) expressed in human NCCIT cells at 20 uM after 2 hrs by luciferase reporter gene assay relative to control; assay type: cell-based
[23] = molecular target: POU domain, class 5, transcription factor 1 (Homo sapiens) (UniProt Q01860); experiment: Activation of Oct3/4 (unknown origin) expressed in HEK293 cells at 20 uM after 72 hrs by luciferase reporter gene assay relative to control; assay type: cell-based; outline: as §1
[24] = molecular target: POU domain, class 5, transcription factor 1 (Homo sapiens) (UniProt Q01860); experiment: Activation of Oct3/4 (unknown origin) transcriptional activity expressed in human NCCIT cells at 20 uM by luciferase reporter gene assay relative to control; assay type: cell-based; settings: TDE = time-dependent effect; outline: as §1
[25] = molecular target: POU domain, class 5, transcription factor 1 (Homo sapiens) (UniProt Q01860); experiment: Activation of Oct3/4 in human fibroblasts assessed as increase of Nanog gene expression after 48 hrs by RT-PCR analysis relative to control; outline: as §4
[26] = molecular target: POU domain, class 5, transcription factor 1 (Homo sapiens) (UniProt Q01860); experiment: Activation of Oct3/4 in human fibroblasts assessed as co-expression of Nanog and Klf4 after 5 days by immunocytochemistry analysis; outline: as §3
[27] = molecular target: POU domain, class 5, transcription factor 1 (Homo sapiens) (UniProt Q01860); experiment: Activation of Oct3/4 in human fibroblasts assessed as increase of Nanog protein expression after 72 hrs by immunoblotting relative to control; outline: as §2
[28] = molecular target: POU domain, class 5, transcription factor 1 (Homo sapiens) (UniProt Q01860); experiment: Activation of Oct3/4 (unknown origin) expressed in HEK293 cells assessed as increase of Sox2 gene expression after 72 hrs by RT-PCR analysis; assay type: cell-based; outline: as §4

Structure (SMILES): O=C(O)c1csc(Nc2ccc(Cl)cc2Cl)n1
Activity [1]: inactive

Structure (SMILES): CCOC(=O)c1csc(Nc2ccc(Nc3nc(C(=O)OCC)cs3)cc2)n1
Activity [1]: inactive

Structure (SMILES): CCOC(=O)c1csc(Nc2ccc(Cl)cc2)n1
Activity [2]: inactive
fold change (FC) [3]: 3.5
Activity [4]: Active
Activity [5]: Active
Activity (Fibroblast [6]): Active
Activity (HEK293 [7]): Active
Activity [8]: inactive
Activity [9]: Dose-dependent effect
Activity [10]: Active
fold change (FC) [11]: 20
fold change (FC) (Fibroblast [12]): 15
fold change (FC) [13]: 30
Activity [14]: Active
Activity (HEK293 [15]): Dose-dependent effect
Activity [16]: Dose-dependent effect
Activity [17]: Active
Activity [18]: Active
Activity [19]: Dose-dependent effect
fold change (FC) [19]: 4
Activity [20]: Active
Activity [21]: Active
Activity [22]: Active
fold change (FC) [23]: 2
Activity [24]: tde
fold change (FC) [25]: 2
Activity [26]: Active
Activity [1]: Active
Activity [27]: Active
Activity [28]: Active

Structure (SMILES): CCOC(=O)c1csc(Nc2ccc(Cl)cc2Cl)n1
Activity [1]: Active

Structure (SMILES): O=C(O)c1csc(Nc2cc(Cl)ccc2Cl)n1
Activity [1]: inactive

Structure (SMILES): CCOC(=O)c1csc(Nc2cccc(F)c2)n1
Activity [1]: Active

Structure (SMILES): CCOC(=O)c1csc(Nc2ccc(Cl)c(Cl)c2)n1
Activity [1]: Active

Structure (SMILES): O=C(O)c1csc(Nc2ccc(Cl)cc2)n1
Activity [1]: inactive

Structure (SMILES): O=C(O)c1csc(Nc2cccc(Cl)c2)n1
Activity [1]: inactive

Structure (SMILES): CN(C)CCCNC(=O)c1csc(Nc2ccc(Cl)cc2)n1
Activity [1]: inactive

Next, values leading:

Activity [1]: inactive
Structure (SMILES): CCOC(=O)c1csc(NC(C)=O)n1

Activity [1]: inactive
Structure (SMILES): CCCCNc1nc(C(=O)OCC)cs1

Activity [1]: inactive
Structure (SMILES): CCOC(=O)c1csc(NCc2ccccc2)n1

Activity [1]: inactive
Structure (SMILES): C=CCNc1nc(C(=O)OCC)cs1

Activity [1]: inactive
Structure (SMILES): CCOC(=O)c1csc(N)n1

Activity [1]: Active
Structure (SMILES): CCOC(=O)c1csc(Nc2ccccc2)n1

Activity [1]: Active
Structure (SMILES): CCOC(=O)c1csc(Nc2cccc(Cl)c2)n1
